Compounds with a hit are over-represented: about 3.1% of the library has one in this group of screens.
Env fusion inh – inhibitors of HIV Env-mediated cell fusion. HeLa-JRFL Env/CEM21 cell fusion, luciferase. inhibition, % at 12.3 µM. actives 1.1% (n = 360,000);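 active means mean replicate inhibition score of at least 50 and every replicate individually at or above 50; inconclusive means only one of the two criteria met; inactive means mean below 50 and not all replicates reaching 50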
EWS-Fli block – EWS/Fli transcriptional activity inhibition; A673 NR0B1-luciferase reporter, viability-normalised; inhibition, % at 12.6 µM; actives 0.67% (n = 350,000); AID 651661;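 active means mean inhibition of at least 50% after viability correction, with every replicate also passing that limit; inconclusive means mean reaches 50% but only one of two replicates passes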;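 further: firefly luciferase signal divided by Alamar Blue viability fluorescence both relative to DMSO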
PGC1a acetyl inh – PGC1a acetylation modulation, inhibitor mode. U2OS PGC1a acetylation, AlphaScreen anti-acetyl-lysine; with virally co-expressed GCN5 acetyltransferase. inhibition, % at 15.6 µM. actives 0.17% (n = 350,000). AID 651687;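 active means every replicate shows inhibition of at least 40%; inconclusive means mean inhibition at least 40% but some replicate below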
FN deposit inh – fibronectin deposition inhibition; AH1F fibroblasts, Alexa488-fibronectin deposition fluorescence, overnight; inhibition, % at 12.6 µM; actives 0.086% (n = 350,000);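 active means mean inhibition across replicates of 30% or more, regardless of how many single replicates reach that level; inconclusive means mean under 30% yet at least half of replicates reach 30%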
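Material – AH1F fibroblast monolayer, labelled fibronectin deposition · Reagent – labelled fibronectin 24 nM · Timing – 1 h adhesion, overnight exposure · Measured by – fluorescence at 485 nm excitation, 525 nm emission · Read-out – inhibition of fibronectin deposition signal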
FGF22 binding – FGF22 (human) thermal shift binding | recombinant FGF22 thermal shift, SYPRO orange fluorescence; percent of sucrose octasulfate shift, DMSO zero | activity (Tm shift, normalised), % at 9.99 µM | actives 1.5% (n = 340,000);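 active means mean Tm shift, scaled 0 neutral to 100 positive control, at about 1.3% or above, every replicate too, limit read from the data; inconclusive means no clear call, values can overlap the other calls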
Target sequence (Q9HCT0 whole entry, looked up): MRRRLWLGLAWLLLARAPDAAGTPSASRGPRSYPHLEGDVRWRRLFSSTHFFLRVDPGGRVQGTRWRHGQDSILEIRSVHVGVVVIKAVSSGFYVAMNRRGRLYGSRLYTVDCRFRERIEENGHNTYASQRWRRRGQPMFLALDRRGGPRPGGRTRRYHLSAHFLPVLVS
PAX8 reporter – lowers PAX8-driven luciferase in RMG-I cells | inhibition, % at 12.6 µM | RMG-I TPO-luciferase reporter, SteadyGlo, 24 h | actives 1.2% (n = 360,000);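 active means mean replicate inhibition at least 60% with every replicate also reaching 60%; inconclusive means only one of the two criteria is met; inactive means mean below 60% and not all replicates reaching 60%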;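 further: luciferase light reporting Pax8 driven TPO promoter activity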
Large screens that a line does not name were inactive; [ ] = remark or other dose.

O=C(NCC1CCCO1)C1CCN(C2CCN(Cc3ccco3)CC2)CC1 (stereo unspecified)	FGF22 binding 43.6
O=C(Nc1ccc(NC(=O)C2CC2)nc1)c1cccs1	none (no result: Env fusion inh, EWS-Fli block, FN deposit inh, FGF22 binding, PAX8 reporter)
C[C@H](CO)N1C[C@H](C)[C@H](CN(C)C(=O)CCN2CCCCC2)Oc2ncc(C#CCN(C)C)cc2C1=O	none
NC(CCc1ccccc1)c1csc(NC(=O)Nc2ccccc2Oc2ccccc2)n1 (stereo unspecified)	Env fusion inh 90
O=C(NC1CCCCC1)[C@@H]1[C@@H](CO)[C@@H]2Cn3c(cccc3=O)[C@@H]2N1CC1CCOCC1	none (no result: Env fusion inh, PGC1a acetyl inh, FN deposit inh, PAX8 reporter)
C[C@H](CO)N1C[C@H](C)[C@@H](CN(C)S(=O)(=O)c2cn(C)cn2)Oc2ccc(NC(=O)Nc3cccc4ccccc34)cc2C1=O	none (no result: Env fusion inh, FN deposit inh, PAX8 reporter)
CC(CC(=O)Nc1ccc2c(c1)c(=O)n(C)n2-c1ccccc1)c1ccccc1 (stereo unspecified)	EWS-Fli block 56.4
O=C1c2ccccc2C(=O)N1CCCCN(C(=O)c1ccc([N+](=O)[O-])cc1)c1ccc(Cl)cc1	none (no result: EWS-Fli block, FGF22 binding, PAX8 reporter)
COc1ccc2c(c1)OC/C(=C/c1cccs1)C2=O	PAX8 reporter 111.7 (no result: PGC1a acetyl inh)
CCN1C(=O)C(CC(=O)Nc2ccc(OC)cc2)N(CCc2ccccc2)C1=S (stereo unspecified)	none
CCN(CC)CCOCCn1c(C)ccc1C	Env fusion inh inconclusive, FGF22 binding 42.9
CCC(=O)N(C)C[C@@H]1Oc2cc(-c3ccncc3)ccc2S(=O)(=O)N([C@H](C)CO)C[C@@H]1C	none (no result: PAX8 reporter)
COC(=O)[C@]12C[C@H](CC(=O)NCc3ccc(OC)c(OC)c3)C(=O)N(Cc3ccc4c(c3)OCO4)C1=C[C@H](C(C)(C)C)O[C@@H]2C	PAX8 reporter 79 (no result: PGC1a acetyl inh)
Cc1ccc(S(=O)(=O)Oc2ccccc2[N+](=O)[O-])cc1	FGF22 binding 43.3
O=C(C[C@H]1C=C[C@H](NS(=O)(=O)c2ccc(F)cc2)[C@@H](CO)O1)N1CCC(Cc2ccccc2)CC1	none
CCC(C)(C)NC(=O)c1cc(C(=O)OC)cc([N+](=O)[O-])c1	none (no result: EWS-Fli block, FGF22 binding)
COc1cccc(-c2ccc3c(c2)[C@H]2[C@H](CCN2C(=O)C2CCCC2)[C@H](CO)N3)c1	Env fusion inh 55.7[16.7 µM], PAX8 reporter inconclusive (no result: FGF22 binding)
Nc1nc(Nc2cccc(Cl)c2)nc(NCc2ccco2)c1[N+](=O)[O-]	Env fusion inh 76 (no result: PGC1a acetyl inh)
COc1ccc(-c2csc(N(CCCN(C)C)C(=O)c3ccccc3F)n2)cc1	PAX8 reporter 62.8
CCOc1ccc(C(C)=O)cc1COC(=O)c1ccccc1C(=O)N(C)Cc1ccccc1	Env fusion inh 98.2
Nc1nc(Nc2ccc(Cl)cc2)nc(NCc2ccco2)c1[N+](=O)[O-]	Env fusion inh 59 (no result: FGF22 binding)
CC(C)NC(=O)Nc1ccc2c(c1)CC(=O)N([C@H](C)CO)C[C@H](C)[C@@H](CN(C)Cc1ccc(Cl)c(Cl)c1)O2	none (no result: Env fusion inh, EWS-Fli block, FN deposit inh)
COC(=O)[C@H](Cc1ccccc1)N1C(=O)O[C@@H](Cc2ccccc2)[C@H]1/C=C/C1CC1	none (no result: FN deposit inh)
CCCC(=O)Nc1ccc2c(c1)OC[C@@H](C)N(Cc1cc(-c3ccccc3)on1)C[C@@H](C)[C@H](OC)CN(C)C2=O	none (no result: PAX8 reporter)
O=C(CSc1nnc(Cc2ccccc2)n1Cc1ccco1)NC12CC3CC(CC(C3)C1)C2	Env fusion inh 58 (no result: EWS-Fli block, FN deposit inh, FGF22 binding, PAX8 reporter)
O=C(Nc1ccc(F)cc1)Nc1cc(OCC(F)(F)F)cc(OCC(F)(F)F)c1	Env fusion inh 70.1, PAX8 reporter 82.8 (no result: EWS-Fli block, PGC1a acetyl inh, FGF22 binding)
O=C1NC[C@H](c2ccccc2)OC(=O)[C@@H](Cc2ccc(F)cc2)C/C=C\C[C@H]1CC(=O)N(CCO)Cc1ccccc1	PAX8 reporter 86
CC(=O)N[C@@H]1CC[C@H](CCNC(=O)C2CCCC2)O[C@H]1CO	none (no result: FN deposit inh)

High-throughput results deposited in PubChem BioAssay by Broad Institute.
